Granule exo inh: LAMP-1 surface exposure blockers, TALL-104 cells – cell-based, flow cytometry, MLPCN library, primary screen | TALL-104 LAMP-1 surface exposure; cells stimulated with thapsigargin and PMA | inhibition, % at 10 µM | 0.66% of 360,000 active | AID 651702, 2012;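 active = inhibition above about 55%, limit read from the data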
ARFGAP1 inh: inhibitors of rat ARFGAP1 GAP activity, primary screen, biochemical, fluorescence polarization, GDP tracer; 0.26% of 360,000 active; AID 651572, 2012; Arfgap1-stimulated ARF1 GTP hydrolysis, GDP FP detection; ADP-ribosylation factor GTPase-activating protein 1 (Rattus norvegicus), Q62848; inhibition, % at 16.5 µM;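 active = inhibition above a per-plate limit, mean inhibition of low control wells plus 3 SD, cut at about 25% in these data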;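 note: 0% = DMSO wells with enzyme and 100% = wells lacking Arfgap1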
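Material: rat Arfgap1 GAP domain (His6, aa 1-136), purified enzyme. Also added: human ARF1(Δ1-17)-GTP substrate. Compound dosing: 16.5 µM single point, 1.26% DMSO. Timing: enzyme reaction 120 min at 25 °C after 20 min preincubation. Signal: GDP detection by fluorescence polarization. Read-out basis: percent inhibition of GAP-stimulated GDP formation, scaled between DMSO and no-Arfgap1 medians.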
CendR NRP1 mod: modulators of CendR peptide binding to NRP-1, primary screen, biochemical, fluorescence polarization, uHTS; Neuropilin-1 (Homo sapiens), O14786; FAM-RPARPAR peptide binding to NRP-1; inhibition, % at 25 µM; 0.85% of 360,000 active;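 active = inhibition or corrected inhibition above about 18%, plus a signal ratio from 0.5 to 1.5, limit read from the data, passing the limit was not always enough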
ASAP1 GAP inh: inhibitors of human ASAP1 ArfGAP activity, primary screen, biochemical, fluorescence polarization; Arf-GAP with SH3 domain, ANK repeat and PH domain-containing protein 1 (Homo sapiens), …; ASAP1-stimulated ARF1 GTP hydrolysis, GDP FP detection; 0.19% of 360,000 active; inhibition, % at 16.5 µM; in the data active = inhibition above about 25%;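 note: 0% = vehicle with enzyme and substrate and 100% = no enzyme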
Target sequence (Q9ULH1 325-724 limits assumed): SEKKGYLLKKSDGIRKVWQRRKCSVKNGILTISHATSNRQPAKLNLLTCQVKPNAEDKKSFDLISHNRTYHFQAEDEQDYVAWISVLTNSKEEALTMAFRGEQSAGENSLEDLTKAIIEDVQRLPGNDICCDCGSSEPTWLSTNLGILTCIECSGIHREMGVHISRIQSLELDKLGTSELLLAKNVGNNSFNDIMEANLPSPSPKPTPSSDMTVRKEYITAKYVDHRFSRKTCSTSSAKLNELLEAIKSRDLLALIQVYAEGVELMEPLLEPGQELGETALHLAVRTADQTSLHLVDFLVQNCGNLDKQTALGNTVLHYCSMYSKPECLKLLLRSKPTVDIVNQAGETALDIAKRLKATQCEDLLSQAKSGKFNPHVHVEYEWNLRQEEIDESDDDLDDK
V-ATPase pHluor: regulators of yeast V-ATPase proton pumping, primary screen, pHLuorin cytosolic pH fluorescence; S. cerevisiae; response, % at 10 µM; 0.37% of 350,000 active; in the data active = response mostly above about 7.3%, no sharp cut-off; inactive = mostly below about 5.4%; note: actives read high
Exocytosis CP01: inhibitors of lytic granule exocytosis, confirmation, TALL-104 cells, flow cytometry, Cherry Pick01 | inhibition, % at 10 µM | shares compounds with Granule exo inh | 11% of 1,500 active | LAMP-1 externalization; stimulated with PMA plus thapsigargin; in the data active = inhibition above about 60%;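 note: 0% = stimulated vehicle wells and 100% = unstimulated wells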
The depositor's hits bear a star; . = no result given; ! = not confirmed by another sample. This is a sample that favours compounds with a hit; in the whole collection about 2.2% have one here.

SMILES	Granule exo inh	ARFGAP1 inh	CendR NRP1 mod	ASAP1 GAP inh	V-ATPase pHluor	Exocytosis CP01
CCc1nnc(NC(=O)[C@@H](NS(=O)(=O)c2ccc3c(c2)OCCO3)C(C)C)s1	58*	-11	4	6	-3	-4
Cc1noc(C)c1COc1cccc(C(=O)Nc2ccccc2N2CCOCC2)c1	-2	1	9	14	-2	.
O=C(C(=O)N1CCC(CNS(=O)(=O)c2cc(C(F)(F)F)cc(C(F)(F)F)c2)CC1)c1cccs1	.	6	.	-19	.	.
CCOc1ccc(N(CC(=O)NCc2ccc(Cl)cc2)S(=O)(=O)c2ccccc2)cc1	77*	8	3	5	-1	-5
CC(C)=CCC/C(C)=C/CNC(=O)C[C@H]1C[C@H](C(=O)N2CCOCC2)[C@@]2(C)c3[nH]c4ccc(Cl)cc4c3CCN2C1=O	70*	-1	5	-2	1	11
O=C(CNC1CCCCC1)Nc1ccc(S(=O)(=O)N2CCCCC2)cc1	78*	-3	12	15	-1	21
CCc1cccc2c(C(=O)C(NCCOC)c3ccccc3)c[nH]c12 (centres undefined)	66*	0	7	3	0	-10
Cc1c(-c2ccnc3cc(C(=O)O)nn23)cnn1C	-5	-1	10	-5	0	.
COc1ccc(Cl)cc1-c1cc(C(=O)NCc2ccc(C(F)(F)F)cc2)[nH]n1	86*	-3	-7	24	.	32
C=CCN=C1NC(c2cccc(Cl)c2)C(C(=O)OC)=C(C)N1C (centres undefined)	.	-6	.	-10	.	.
C[C@H](O)[C@@H]1C(=O)N2CCc3c([nH]c4c(-c5ccccc5)cccc34)[C@@H]2C[C@@H]1N(C)C(=S)Nc1ccc(C#N)cc1	.	9	.	14	.	.
COCCCNC(=O)Cn1ccc(NC(=O)OCc2ccccc2)nc1=O	3	4	8	-5	2	.
CSc1ncccc1C(=O)OCC(=O)N1CCN(S(=O)(=O)c2ccc(C)cc2C)CC1	-6	-5	4	-5	-2	.
Cc1cccc(NCC(=O)N/N=C\c2cccc(Oc3ccccc3)c2)c1	5	6	-2	10	1	.
FC(F)(F)c1cc(CCN2C(=S)NC[C@@H]2CC2CCCCC2)cc(C(F)(F)F)c1	86*	1	-4	9	-4	-10
Cc1c(NC(=O)c2c(F)c(F)c(F)c(F)c2F)c(=O)n(-c2ccccc2)n1C	1	-12	1	-10	2	.
CCOc1ccccc1N(CC(=O)Nc1ccccc1F)S(=O)(=O)c1ccccc1	57*	18	-1	-11	3	-15
CCN1CCN(Cc2ccc(NC(=O)c3ccc(C)c(NC(=O)C[C@@H]4NC(=O)[C@H](Cc5ccccc5)NC4=O)c3)cc2C(F)(F)F)CC1	76*!	18	10	2	0	-13
COc1ccccc1CCNC(=O)C(=O)NCC1OCCN1C(=O)c1ccc(Cl)cc1 (centres undefined)	8	4	8	11	1	.
COC(=O)[C@]12C[C@H](CC(=O)NCc3ccccc3)C(=O)N(Cc3ccc4c(c3)OCO4)C1=C[C@H](COCc1ccccc1)O[C@@H]2C	.	-3	.	-2	.	.
CCc1ccc(S(=O)(=O)Nc2cc(SCC(=O)O)c(O)c3ccccc23)cc1	67*	14	-1	-1	1	-3
CCN(CC(=O)Nc1ccc(OC)cc1)CC(=O)Nc1sc2c(c1C(=O)OC)CCCC2	-2	0	-4	12	-2	.
C[C@H](O)[C@@H]1C(=O)N2CCc3ccc(N4CCN(C)CC4)cc3[C@@H]2C[C@@H]1N(C)C(=O)c1ccco1	-6	-16	-3	-5	-1	.
CC(C)c1ccc(NC(=S)N2CCN(S(=O)(=O)c3ccccc3)CC2)cc1	65*	9	-2	17	-1	-3

Assay outcomes as filed in PubChem BioAssay.
